According to ChEMBL document CHEMBL1129786, “Ryanodine action at calcium release channels. 1. importance of hydroxyl substituents” (J Med Chem, 1996):

Species on record: Rattus norvegicus
Assay: Potency relative to ryanodine inhibiting rat ventricular muscle strip contractility.
Format: functional, Muscle tissue
Conditions: not given
Method in brief: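 Right ventricular muscle strips from rat suspended in Krebs-Henseleit solution at 30 °C, aerated O2-CO2 95:5; resting tension 0.5 g. Contraction evoked by electrical stimulation was recorded and its inhibition measured. IC50 values are expressed relative to ryanodine; three to five experiments.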

Row | SMILES | Potency
1 | C=C1CCC2(O)C3(C)CC4(O)OC25C1OP(=O)(NC)OC51C3(O)C(OC(=O)c2ccc[nH]2)C(O)(C(C)C)C41C (centres undefined) | <3.5
2 | CC1CCC2(O)C3(OC4(O)CC2(C)C2(NO)C(OC(=O)c5ccc[nH]5)C(O)(C(C)C)C4(C)C23)C1O (centres undefined) | 4.9
3 | C=C1CCC2(O)C3(C)CC4(O)OC2(C1O)C1(O)C3(O)C(OC(=O)c2cccn2C)C(O)(C(C)C)C41C (centres undefined) | 100
4 | CC1CCC2(O)C3(C)CC4(O)OC2(C1O)C1(O)C3(O)C(OC(=O)c2ccc[nH]2)C2(OC2(C)C)C41C (stereo in doubt; 25) | 24
5 | C=C1CCC23OB(O)OC45C(OC(=O)c6ccc[nH]6)C(O)(C(C)C)C6(C)C(O)(CC24C)OC3(C1O)C56O (centres undefined) | 28
6 | CONC12C(OC(=O)c3ccc[nH]3)C(O)(C(C)C)C3(C)C1C14OC3(O)CC2(C)C1(O)CCC(C)C4O (centres undefined) | <1.1
7 | CC1CCC2(O)C3(C)CC4(O)OC2(C1O)C1(O)C3(O)C(OC(=O)c2ccc[nH]2)C2(OC2(C)C)C41C (stereo in doubt; 26) | 3.4
8 | C=C1CCC23OB(c4ccsc4)OC45C(OC(=O)c6ccc[nH]6)C(O)(C(C)C)C6(C)C(O)(CC24C)OC3(C1O)C56O (centres undefined) | 52
9 | CC1CCC2(O)C3(OC4(O)CC2(C)C2(O)C(OC(=O)c5ccc[nH]5)C(O)(C(C)C)C4(C)C23)C1O (centres undefined) | 64
10 | C=C1CCC23OB(CC)OC45C(OC(=O)c6ccc[nH]6)C(=C(C)C)C6(C)C(O)(CC24C)OC3(C1O)C65O (centres undefined) | 26
11 | CC1CCC2(O)C3(C)CC4(O)OC2(C1O)C1(O)C3(O)C(OC(=O)c2ccc[nH]2)C(O)(C(C)(C)O)C41C (centres undefined) | 26
12 | C=C1CCC23OB(C)OC45C(OC(=O)c6ccc[nH]6)C(O)(C(C)C)C6(C)C(O)(CC24C)OC3(C1O)C56O (centres undefined) | 100
13 | CC1CCC2(O)C3(C)CC4(O)OC2(C1O)C1(O)C3(O)C(OC(=O)c2ccc[nH]2)C(O)(C(C)C)C41C (centres undefined) | 100

Species on record: Rattus norvegicus
Assay: Inhibition of rat ventricular muscle strip contractility.
Format: functional
Conditions: Muscle tissue
Method in brief: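 Rat right ventricular muscle strips were held in water-jacketed baths of Krebs-Henseleit solution at 30 °C, aerated with O2-CO2 (95:5), at 0.5 g resting tension. Contraction was evoked by electrical stimulation and recorded on a polygraph. IC50 was taken from inhibition of contraction, using three to five experiments.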

Row | SMILES | IC50
14 | CC1CCC2(O)C3(C)CC4(O)OC2(C1O)C1(O)C3(O)C(OC(=O)c2ccc[nH]2)C(O)(C(C)C)C41C (centres undefined) | 34 nM
